In ChEMBL document CHEMBL3994609, “Model-Based Discovery of Synthetic Agonists for the Zn2+-Sensing G-Protein-Coupled Receptor 39 (GPR39) Reveals Novel Biological Functions” (J Med Chem, 2017):
Calls of active or inactive are those of the source. No cut-off for these calls is given here.

Tests used:
[1] = molecular target: T1, G-protein coupled receptor 39 (Homo sapiens) (UniProt O43194); assay: Agonist activity at human GPR39 expressed in HEK293 cells co-expressing Galphaq assessed as myo-[2-3H]inositol phosphate accumulation in presence of 10 uM Zn2+ measured after 75 mins by scintillation proximity assay relative to zinc; type: functional, cell-based
T1 sequence (whole entry): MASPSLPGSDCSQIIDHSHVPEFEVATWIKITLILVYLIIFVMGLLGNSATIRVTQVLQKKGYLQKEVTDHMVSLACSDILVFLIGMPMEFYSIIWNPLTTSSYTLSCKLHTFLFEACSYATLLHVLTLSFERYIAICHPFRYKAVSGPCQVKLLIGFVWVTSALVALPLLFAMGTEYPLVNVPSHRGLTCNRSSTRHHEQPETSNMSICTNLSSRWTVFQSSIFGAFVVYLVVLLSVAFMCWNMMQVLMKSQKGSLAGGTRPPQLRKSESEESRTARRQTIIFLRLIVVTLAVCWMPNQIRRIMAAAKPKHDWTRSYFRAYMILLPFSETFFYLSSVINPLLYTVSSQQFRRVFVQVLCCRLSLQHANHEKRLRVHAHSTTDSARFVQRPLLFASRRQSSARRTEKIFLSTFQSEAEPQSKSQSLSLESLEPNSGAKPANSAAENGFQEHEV

[2] = molecular target: T1, G-protein coupled receptor 39 (Homo sapiens); assay: Agonist activity at human GPR39 expressed in HEK293 cells co-expressing Galphaq assessed as myo-[2-3H]inositol phosphate accumulation in presence of 100 nM Zn2+ measured after 75 mins by scintillation proximity assay; type: functional, cell-based
[3] = molecular target: T2, G-protein coupled receptor 39 (Homo sapiens, UniProt O43194); assay: Agonist activity at human GPR39 expressed in HEK293 cells co-expressing Galphaq assessed as myo-[2-3H]inositol phosphate accumulation in presence of 10 uM Zn2+ measured after 75 mins by scintillation proximity assay; type: functional, cell-based
T2 sequence (O43194 whole entry): T1 sequence (whole entry)

[4] = molecular target: T1, G-protein coupled receptor 39 (Homo sapiens); assay: (§1) Agonist activity at human GPR39 expressed in HEK293 cells co-expressing Galphaq assessed as myo-[2-3H]inositol phosphate accumulation measured after 75 mins by scintillation proximity assay; type: functional, cell-based
[5] = molecular target: T2, G-protein coupled receptor 39; assay: as §1; type: functional, cell-based
[6] = Half life in human liver microsomes at 3 uM measured by LC-MS/MS analysis; type: ADME, microsome
[7] = molecular target: T3, G-protein coupled receptor 39 (Mus musculus, UniProt Q5U431); assay: Agonist activity at mouse GPR39 expressed in HEK293 cells co-expressing Galphaq assessed as myo-[2-3H]inositol phosphate accumulation measured after 75 mins by scintillation proximity assay; type: functional, cell-based
T3 sequence (Q5U431 whole entry): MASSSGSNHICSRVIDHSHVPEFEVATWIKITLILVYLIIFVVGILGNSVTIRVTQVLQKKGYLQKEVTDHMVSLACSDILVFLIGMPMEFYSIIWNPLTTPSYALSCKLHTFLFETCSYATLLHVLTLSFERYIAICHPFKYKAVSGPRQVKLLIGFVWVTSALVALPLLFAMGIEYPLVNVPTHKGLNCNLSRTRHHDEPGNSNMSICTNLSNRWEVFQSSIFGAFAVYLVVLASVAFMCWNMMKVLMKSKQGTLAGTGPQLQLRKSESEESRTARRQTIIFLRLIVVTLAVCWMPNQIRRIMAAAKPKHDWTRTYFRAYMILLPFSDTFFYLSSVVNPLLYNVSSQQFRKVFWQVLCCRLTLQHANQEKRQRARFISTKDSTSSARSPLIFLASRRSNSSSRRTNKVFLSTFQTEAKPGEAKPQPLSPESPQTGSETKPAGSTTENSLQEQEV

Pancreatic islet = assay: Induction of glucose-stimulated insulin release in mouse pancreatic islets at 1 uM pretreated for 24 hrs followed by glucose addition measured after 30 mins; type: functional, cell-based
In short: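 Islets isolated from GPR39-deficient mice and wild-type littermates on five independent days, 2 to 3 mice per day; insulin secretion measured with vehicle or 1 μM compound.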

[8] = Intrinsic clearance in human liver microsomes assessed per mg protein at 3 uM measured after 45 mins by LC-MS/MS analysis; type: ADME, microsome; settings: read-out: CLH

**Q.** With C/C(=N\NC(=O)c1cc2ccccc2cc1O)c1ccc(N)cc1 as the molecule, how does the fold change (FC) [1] read?
**A.** 2

**Q.** What about the Activity [2] of the same molecule?
**A.** inactive

**Q.** What about the EC50 [3] of the same molecule?
**A.** 1.1 µM

**Q.** And the Activity [4]?
**A.** inactive

**Q.** Which EC50 [3] does the source give for Cc1nn(-c2ncnc3nc[nH]c23)c2c1C(OCCn1nccc1C)CC(=O)N2 (stereo not given) here?
**A.** 0.01 µM

**Q.** And the EC50 [5]?
**A.** 1.62 µM

**Q.** Which half-life at 3 µM [6] does the source give for Cc1nn(-c2ncnc3nc[nH]c23)c2c1C(c1ccc(OC(C)C)cc1)CC(=O)N2 (stereo not given) here?
**A.** 24 min

**Q.** What about the EC50 [7] of the same molecule?
**A.** 0.38 µM

**Q.** And the Activity (Pancreatic islet)?
**A.** inactive

**Q.** And the microsomal CLint at 3 µM [8]?
**A.** 58.3 µL/min/mg

**Q.** And the EC50 [3]?
**A.** 0.018 µM

**Q.** And the EC50 [5]?
**A.** 2.7 µM

**Q.** Which EC50 [3] does the source give for Cc1nn(-c2ncnc3nc[nH]c23)c2c1C(OC1CCCC1)CC(=O)N2 (stereo not given) here?
**A.** 0.002 µM

**Q.** What about the EC50 [5] of the same molecule?
**A.** 0.062 µM

**Q.** Which EC50 [3] does the source give for Cc1nn(-c2ncnc3nc[nH]c23)c2c1C(OC(=O)c1ccc(F)cc1)CC(=O)N2 (stereo not given) here?
**A.** 0.004 µM

**Q.** And the EC50 [5]?
**A.** 0.245 µM

**Q.** Which results are given for Cc1nn(-c2ncnc3nc[nH]c23)c2c1C(NC(=O)Cc1cccs1)CC(=O)N2 (stereo not given)?
**A.** EC50 [3]: 0.003 µM; EC50 [5]: 0.244 µM

**Q.** Which EC50 [3] does the source give for Cc1nn(-c2ncnc3nc[nH]c23)c2c1C(OCc1ccccc1F)CC(=O)N2 (stereo not given) here?
**A.** 0.004 µM

**Q.** And the EC50 [5]?
**A.** 0.078 µM

**Q.** For CCC(C(=O)NC1CC(=O)Nc2c1c(C)nn2-c1ncnc2nc[nH]c12)c1ccccc1 (stereo not given), which EC50 [3] is on record?
**A.** 0.005 µM

**Q.** What about the EC50 [5] of the same molecule?
**A.** 0.079 µM

**Q.** For Cc1nn(-c2ncnc3nc[nH]c23)c2c1C(OCc1ccccc1Cl)CC(=O)N2 (stereo not given), which EC50 [3] is on record?
**A.** 0.002 µM

**Q.** And the EC50 [5]?
**A.** 0.047 µM

**Q.** What does the source list for COc1ccc(CCOC2CC(=O)Nc3c2c(C)nn3-c2ncnc3nc[nH]c23)cc1 (stereo not given)?
**A.** EC50 [3]: 0.002 µM; EC50 [5]: 0.07 µM

**Q.** With Cc1nn(-c2ncnc3nc[nH]c23)c2c1C(C(=O)N(C)c1nccs1)CC(=O)N2 (stereo not given) as the molecule, how does the EC50 [3] read?
**A.** 0.018 µM

**Q.** And the EC50 [5]?
**A.** 3.3 µM

**Q.** With Cc1nn(-c2ncnc3nc[nH]c23)c2c1C(OCCn1cccn1)CC(=O)N2 (stereo not given) as the molecule, how does the EC50 [3] read?
**A.** 0.016 µM

**Q.** What about the EC50 [5] of the same molecule?
**A.** 2.26 µM

**Q.** Which EC50 [3] does the source give for Cc1cc(C)n(CCOC2CC(=O)Nc3c2c(C)nn3-c2ncnc3nc[nH]c23)n1 (stereo not given) here?
**A.** 0.016 µM

**Q.** What about the EC50 [5] of the same molecule?
**A.** 2 µM

**Q.** With Cc1nn(-c2ncnc3nc[nH]c23)c2c1C(OCc1ccc(Cl)cc1Cl)CC(=O)N2 (stereo not given) as the molecule, how does the EC50 [3] read?
**A.** 0.004 µM

**Q.** What about the EC50 [5] of the same molecule?
**A.** 0.243 µM

**Q.** Which fold change (FC) [1] does the source give for C=CCN1c2c(n(C)c(=O)n(C)c2=O)NC1N/N=C/c1ccc(O)cc1O (stereo not given) here?
**A.** 2

**Q.** And the Activity [2]?
**A.** inactive

**Q.** And the EC50 [3]?
**A.** 0.34 µM

**Q.** What about the Activity [4] of the same molecule?
**A.** inactive

**Q.** For Cc1nn(-c2ncnc3nc[nH]c23)c2c1C(OCC(=O)c1ccc(F)cc1)CC(=O)N2 (stereo not given), which EC50 [3] is on record?
**A.** 0.003 µM

**Q.** And the EC50 [5]?
**A.** 0.973 µM

**Q.** For Cc1nn(-c2ncnc3nc[nH]c23)c2c1C(OCCc1ccccc1)CC(=O)N2 (stereo not given), which EC50 [3] is on record?
**A.** 0.003 µM

**Q.** What about the EC50 [5] of the same molecule?
**A.** 0.04 µM

**Q.** Which EC50 [3] does the source give for Cc1nn(-c2ncnc3nc[nH]c23)c2c1C(NC(=O)c1ccccc1)CC(=O)N2 (stereo not given) here?
**A.** 0.003 µM

**Q.** And the EC50 [5]?
**A.** 0.158 µM

**Q.** With OCC(O)/C=N/Nc1nc(Nc2ccccc2)nc(Nc2ccccc2)n1 (stereo not given) as the molecule, how does the fold change (FC) [1] read?
**A.** 2

**Q.** And the Activity [2]?
**A.** inactive

**Q.** What about the EC50 [3] of the same molecule?
**A.** 0.75 µM

**Q.** What about the Activity [4] of the same molecule?
**A.** inactive

**Q.** With Cc1nn(-c2ncnc3nc[nH]c23)c2c1C(C(=O)NCc1ccc(F)cc1)CC(=O)N2 (stereo not given) as the molecule, how does the EC50 [3] read?
**A.** 0.004 µM

**Q.** And the EC50 [5]?
**A.** 1.22 µM

**Q.** Which EC50 [3] does the source give for Cc1nn(-c2ncnc3nc[nH]c23)c2c1C(OCC(C)C)CC(=O)N2 (stereo not given) here?
**A.** 0.004 µM

**Q.** What about the EC50 [5] of the same molecule?
**A.** 0.111 µM

**Q.** Which EC50 [3] does the source give for Cc1nn(-c2ncnc3nc[nH]c23)c2c1C(C(=O)N(C)c1ccccc1)CC(=O)N2 (stereo not given) here?
**A.** 0.032 µM

**Q.** And the EC50 [5]?
**A.** 5.22 µM

**Q.** Which EC50 [5] does the source give for Cc1cc(C)nc(-n2nc(C)c3c2NC(=O)CC3c2ccc(F)cc2F)n1 (stereo not given) here?
**A.** > 10 µM

**Q.** What does the source list for Cc1nn(-c2ncnc3nc[nH]c23)c2c1C(C(=O)NCc1ccc3c(c1)OCO3)CC(=O)N2 (stereo not given)?
**A.** EC50 [3]: 0.007 µM; EC50 [5]: 0.791 µM

**Q.** Which results are given for Cc1nn(-c2ncnc3nc[nH]c23)c2c1C(OCc1ccc(F)cc1)CC(=O)N2 (stereo not given)?
**A.** EC50 [3]: 0.001 µM; EC50 [5]: 0.126 µM

**Q.** Which EC50 [3] does the source give for Cc1noc(C)c1COC1CC(=O)Nc2c1c(C)nn2-c1ncnc2nc[nH]c12 (stereo not given) here?
**A.** 0.005 µM

**Q.** What does the source list for Cc1nn(-c2ncnc3nc[nH]c23)c2c1C(OC(=O)Cc1ccccc1)CC(=O)N2 (stereo not given)?
**A.** EC50 [3]: 0.006 µM; EC50 [5]: 0.381 µM

**Q.** With Cc1nn(-c2ncnc3nc[nH]c23)c2c1C(OCc1ccc(C(C)C)cc1)CC(=O)N2 (stereo not given) as the molecule, how does the EC50 [3] read?
**A.** 0.005 µM

**Q.** And the EC50 [5]?
**A.** 1.69 µM

**Q.** For Cc1nn(-c2ncnc3nc[nH]c23)c2c1C(OCc1ccccc1C#N)CC(=O)N2 (stereo not given), which EC50 [3] is on record?
**A.** 0.008 µM

**Q.** And the EC50 [5]?
**A.** 0.127 µM

**Q.** With CCCCCCCCOC1CC(=O)Nc2c1c(C)nn2-c1ncnc2nc[nH]c12 (stereo not given) as the molecule, how does the EC50 [3] read?
**A.** 0.008 µM

**Q.** What about the EC50 [5] of the same molecule?
**A.** 0.388 µM

**Q.** Which results are given for Cc1nn(-c2ncnc3nc[nH]c23)c2c1C(OCc1ccc(C#N)cc1)CC(=O)N2 (stereo not given)?
**A.** EC50 [3]: 0.004 µM; EC50 [5]: 0.06 µM

**Q.** Which results are given for Cc1nn(-c2ncnc3nc[nH]c23)c2c1C(NC(=O)Cc1ccccc1)CC(=O)N2 (stereo not given)?
**A.** EC50 [3]: 0.003 µM; EC50 [5]: 0.418 µM

**Q.** Which EC50 [5] does the source give for Cc1nn(-c2ncnc3nc[nH]c23)c2c1C(c1ccc(F)cc1F)CC(=O)N2 (stereo not given) here?
**A.** 0.46 µM

**Q.** Which EC50 [3] does the source give for Cc1nn(-c2ncnc3nc[nH]c23)c2c1C(C(=O)Nc1ccccc1)CC(=O)N2 (stereo not given) here?
**A.** 0.01 µM

**Q.** Which EC50 [3] does the source give for Cc1nn(-c2ncnc3nc[nH]c23)c2c1C(C(=O)NCc1ccccc1)CC(=O)N2 (stereo not given) here?
**A.** 0.005 µM

**Q.** What about the EC50 [5] of the same molecule?
**A.** 2.93 µM

**Q.** Which fold change (FC) [1] does the source give for CC(C)(C)c1cc(C(=O)N/N=C/c2ccc(O)cc2O)[nH]n1 here?
**A.** 2

**Q.** What about the Activity [2] of the same molecule?
**A.** inactive

**Q.** And the EC50 [3]?
**A.** 0.24 µM

**Q.** And the Activity [4]?
**A.** inactive
